The values below come from ChEMBL document CHEMBL1138528, “Discovery of tetrasubstituted imidazolines as potent and selective neuropeptide Y Y5 receptor antagonists: reduced human ether-a-go-go related gene potassium channel binding affinity and potent antiobesity effect” (J Med Chem, 2009).

Series [1] addresses T1, Neuropeptide Y receptor type 5 (Homo sapiens, UniProt Q15761).
T1 sequence (Q15761 whole entry): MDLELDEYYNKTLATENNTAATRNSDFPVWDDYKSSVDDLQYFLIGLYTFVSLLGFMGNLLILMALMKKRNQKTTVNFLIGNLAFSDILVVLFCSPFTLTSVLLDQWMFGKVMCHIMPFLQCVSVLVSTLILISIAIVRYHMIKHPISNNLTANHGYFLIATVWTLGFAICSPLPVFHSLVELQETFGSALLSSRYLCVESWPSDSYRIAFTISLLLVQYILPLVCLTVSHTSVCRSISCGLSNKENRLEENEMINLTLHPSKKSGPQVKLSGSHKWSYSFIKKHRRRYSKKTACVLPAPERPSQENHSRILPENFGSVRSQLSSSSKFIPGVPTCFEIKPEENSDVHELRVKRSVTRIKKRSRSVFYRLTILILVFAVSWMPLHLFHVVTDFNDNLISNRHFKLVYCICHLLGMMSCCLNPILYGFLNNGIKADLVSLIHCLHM
Description: Displacement of [125I]PYY from human recombinant neuropeptide Y5 receptor expressed in mouse LMtk- cells. Format: cell-based. Background: Loss of bound radioactivity is the signal in a displacement assay; it reports binding, not function.

Series [2] is described as follows: Octanol-water distribution coefficient, log D at pH 7.4. Format: physicochemical.
Series [3] in a line: Metabolic stability in rat hepatocytes assessed as hepatic clearance by serum incubation method. Format: ADME, cell-based, Liver, Hepatocyte.
In series [4] the target is Voltage-gated inwardly rectifying potassium channel KCNH2 (Homo sapiens, UniProt Q12809).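 Note: radioligand displacement binding to human ERG expressed in HEK293 cells, using a [35S]-labelled spiro-benzopyran-piperidine methanesulfonamide as the displaced ligand.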
Series [5] is described as follows: Plasma concentration in Sprague-Dawley rat at 10 mg/kg, po after 2 hrs. In kind it is ADME, organism-based. The arrangement: dose 10 mg/kg, route oral. In outline: (§1)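 Male SD rats (7-10 weeks, 200-400 g) dosed orally at 10 mg/kg in 0.5% methylcellulose; at 2 h aortic blood taken under isoflurane. Plasma, brain homogenate (sonicated in water) and CSF deproteinized with 3-fold ethanol plus internal standard, -20 °C 20 min, centrifuged; LC/MS/MS with relative calibration curve. Mean, n = 2-3.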

For a further series, the system named is Brain. Description: Drug level in Sprague-Dawley rat brain at 10 mg/kg, po after 2 hrs. Format: ADME, organism-based. The arrangement: dose 10 mg/kg, route oral. The settings on record: in vivo. Put shortly:
as §1

Series [6] can be described thus: Drug level in Sprague-Dawley rat cerebrospinal fluid at 10 mg/kg, po after 2 hrs. In kind it is ADME, organism-based. The arrangement: dose 10 mg/kg, route oral. The settings on record: Sprague-Dawley, cerebrospinal fluid, read-out: Drug uptake. In outline: as §1
Series [7] can be described thus: Ratio of drug level from brain to plasma in Sprague-Dawley rat at 10 mg/kg, po after 2 hrs. Also noted: dose 10 mg/kg, route oral. Format: ADME, organism-based. In outline:
as §1

A short description of series [8]: Ratio of drug level from cerebrospinal fluid to brain in Sprague-Dawley rat at 10 mg/kg, po after 2 hrs. The arrangement: dose 10 mg/kg, route oral. Format: ADME, organism-based, CSF/Brain. The settings on record: in vivo.

The structures appear in SMILES notation.

The term Ki denotes the equilibrium dissociation constant of an inhibitor or competing ligand from its target. One may read the logD as the decadic logarithm of the distribution of all forms, ionised or not, between an organic phase and buffer at a given pH. A high value points to a more lipophilic compound. Broadly, the IC50 is the concentration that inhibits the measured activity by half. In general, Kp refers to the ratio of the level in a tissue or fluid to that in plasma or blood.

Sequence of Voltage-gated inwardly rectifying potassium channel KCNH2 (Q12809 whole entry): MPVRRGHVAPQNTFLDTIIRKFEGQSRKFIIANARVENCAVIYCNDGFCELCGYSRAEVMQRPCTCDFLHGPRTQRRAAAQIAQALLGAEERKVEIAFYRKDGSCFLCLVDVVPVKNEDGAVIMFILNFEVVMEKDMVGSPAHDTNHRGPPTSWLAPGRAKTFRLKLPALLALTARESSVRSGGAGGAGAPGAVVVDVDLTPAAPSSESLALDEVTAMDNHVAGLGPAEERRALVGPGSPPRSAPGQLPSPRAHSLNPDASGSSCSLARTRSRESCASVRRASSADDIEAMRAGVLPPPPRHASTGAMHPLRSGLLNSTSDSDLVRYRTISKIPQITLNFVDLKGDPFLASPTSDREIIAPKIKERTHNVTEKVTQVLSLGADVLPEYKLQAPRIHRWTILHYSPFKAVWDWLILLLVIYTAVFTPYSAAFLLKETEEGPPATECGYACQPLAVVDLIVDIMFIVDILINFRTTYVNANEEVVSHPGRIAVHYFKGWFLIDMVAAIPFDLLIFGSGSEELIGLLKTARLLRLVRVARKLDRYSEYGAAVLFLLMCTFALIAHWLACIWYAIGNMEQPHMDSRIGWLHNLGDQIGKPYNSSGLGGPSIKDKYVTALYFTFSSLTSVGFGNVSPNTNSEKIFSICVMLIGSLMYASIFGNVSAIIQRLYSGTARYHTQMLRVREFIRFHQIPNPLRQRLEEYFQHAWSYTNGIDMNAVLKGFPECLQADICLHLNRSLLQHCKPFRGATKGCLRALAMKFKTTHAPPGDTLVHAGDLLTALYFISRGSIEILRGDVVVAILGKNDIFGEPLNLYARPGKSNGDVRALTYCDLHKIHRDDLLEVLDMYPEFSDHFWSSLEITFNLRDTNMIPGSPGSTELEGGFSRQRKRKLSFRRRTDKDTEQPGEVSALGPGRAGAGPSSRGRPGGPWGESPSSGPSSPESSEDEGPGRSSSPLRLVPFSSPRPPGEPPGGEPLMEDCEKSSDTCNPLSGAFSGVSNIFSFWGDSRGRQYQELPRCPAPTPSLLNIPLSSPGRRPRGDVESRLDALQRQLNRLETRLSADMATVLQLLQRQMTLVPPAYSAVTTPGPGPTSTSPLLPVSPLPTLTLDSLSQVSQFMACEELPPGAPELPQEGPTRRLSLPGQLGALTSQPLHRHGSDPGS

Consider `C[C@H]1NC(c2cc(C#N)ccn2)=NC1(c1ccc(F)cc1)c1ccc(F)cc1`, for which the Ki in [1] was found to be 300 nM.
As to `COc1ccc([C@]2(c3ccc(F)cc3)N=C(c3cc(C#N)ccn3)N[C@H]2C)cn1`, the inhibition constant (Ki) in series [1] came to 1.1 nM. In series [2], this molecule gave a logD of 3.5. In series [3], the CLhep predicted is 44 mL/min/kg.
With `C[C@@H]1NC(c2cnccn2)=NC1(c1ccc(F)cc1)c1ccc(F)cc1`, in series [1], the Ki was 1.9 nM. The logD in series [2] was determined as 3.7. In addition, the CLhep predicted in series [3] is 57 mL/min/kg. For the same molecule, the 50% inhibitory concentration (IC50) in series [4] is over 10000 nM.
In the case of `C[C@@H]1NC(c2cccc(C#N)c2)=N[C@@]1(c1ccc(F)cc1)c1ccc(F)nc1`, in series [1], the Ki came out at 0.8 nM. This molecule showed a logD in series [2] of 3.6. Moreover, in series [3], the CLhep predicted is 9 mL/min/kg. For the same molecule, the concentration at 2 h in series [5] is 2600 nM; in series [6], 130 nM. Moreover, in the series on Brain, the Drug uptake is reported as 6.1 nmol/g. In addition, the Kp at 2 h in series [7] is 2.3.
For the molecule `Fc1ccc(C2(c3ccc(F)cc3)CNC(c3cnccn3)=N2)cc1`, in series [1], the Ki is 4.3 nM. The pH-dependent lipophilicity (logD) in series [2] was determined as 3.5. The CLhep predicted in series [3] is 51 mL/min/kg. In the series on Brain, this molecule yielded a Drug uptake of 5.9 nmol/g. For the same molecule, the Ratio in series [8] was 0.011. Further, the half-maximal inhibitory concentration (IC50) in series [4] came to 3400 nM.
With `C[C@@H]1NC(c2cc(C(N)=O)ccn2)=N[C@@]1(c1ccc(F)cc1)c1ccc(F)nc1`, the Ki in series [1] was determined as 5.1 nM. Besides, in series [2], the logD was 2.4. In addition, the CLhep predicted in series [3] was 7 mL/min/kg.
`C[C@@H]1NC(c2cc(C#N)ccn2)=NC1(c1ccc(F)nc1)c1ccc(F)nc1`: the Ki in series [1] turned out to be 3.1 nM. This molecule also registered a logD in series [2] of 2.2. Also, the CLhep predicted in series [3] is 52 mL/min/kg. The molecule also returned an IC50 in [4] of over 10000 nM.
With `C[C@@H]1NC(c2cnsn2)=N[C@@]1(c1ccc(F)cc1)c1ccc(F)nc1`, the Ki in [1] was found to be 2 nM. This molecule also had a logD in series [2] of 3.1. Moreover, the CLhep predicted in [3] was 58 mL/min/kg.
For `C[C@@H]1NC(c2cccc(S(C)(=O)=O)c2)=N[C@@]1(c1ccc(F)cc1)c1ccc(F)nc1`, the Ki in series [1] worked out at 2.5 nM. The molecule also returned a logD in series [2] of 2.9. In [3], the CLhep predicted is 6 mL/min/kg. The IC50 in series [4] is over 10000 nM.
Take `N#Cc1ccnc(C2=NC(c3ccc(F)cc3)(c3ccc(F)cc3)[C@H](CO)N2)c1`: in series [1], the Ki stood at 3 nM. The logD in series [2] was found to be 3.4. The CLhep predicted in series [3] is 11 mL/min/kg. Also, the concentration at 2 h in series [5] came out at 1100 nM; in series [6], 57 nM. Moreover, the Drug uptake with Brain was found to be 2.3 nmol/g. The Kp at 2 h in series [7] was 2.1. For the same molecule, the Ratio in series [8] was 0.025. This molecule came in with a half-maximal inhibitory concentration (IC50) in series [4] of 6100 nM.
For `C[C@@H]1NC(c2nccc(C#N)n2)=N[C@@]1(c1ccc(F)cc1)c1ccc(F)nc1`, the inhibition constant Ki in [1] stood at 3.6 nM. The logD in [2] was 2.2. For the same molecule, the CLhep predicted in series [3] is 30 mL/min/kg.
Regarding `N#Cc1ccnc(C2=NC(c3ccc(F)cc3)(c3ccc(F)cc3)CN2)c1`, the Ki in [1] amounted to 2 nM. The molecule also had a log distribution coefficient (logD) in series [2] of 4. The CLhep predicted in series [3] is 12 mL/min/kg. This molecule returned a Drug uptake in the series on Brain of 6.4 nmol/g. Further, the Ratio in [8] worked out at 0.004. In [4], this molecule gave an IC50 of 101 nM.
In [2], `C[C@@H]1NC(c2cc(C#N)ccn2)=N[C@]1(c1ccc(F)cc1)c1ccc(F)nc1` came in with a pH-dependent lipophilicity (logD) of 2.9. For the same molecule, the CLhep predicted in series [3] was 56 mL/min/kg.
For `C[C@@H]1NC(c2cncc(C#N)c2)=N[C@@]1(c1ccc(F)cc1)c1ccc(F)nc1`, the Ki in series [1] amounted to 3.2 nM. In series [2], this molecule showed a logD of 2.9. In [3], the CLhep predicted was 12 mL/min/kg. Further, the concentration at 2 h in series [5] amounted to 4400 nM; in series [6], 460 nM. In the series on Brain, this molecule had a Drug uptake of 5.3 nmol/g. Moreover, the Kp at 2 h in series [7] is 1.2. Also, the Ratio in series [8] came out at 0.087. In [4], the IC50 is over 10000 nM.
Turning to `C[C@@H]1NC(c2cnccn2)=N[C@@]1(c1ccc(F)cc1)c1ccc(F)nc1`, the inhibitory constant (Ki) in series [1] amounted to 2.2 nM. In [2], this molecule showed a logD of 2.5. The CLhep predicted in series [3] is 42 mL/min/kg.
With `COc1ccnc(C2=N[C@@](c3ccc(F)cc3)(c3ccc(F)nc3)[C@H](C)N2)c1`, the Ki in [1] was determined as 2.5 nM. This molecule had a logD in series [2] of 3.6. In series [3], the CLhep predicted is 58 mL/min/kg.
Take `CC[C@@H]1NC(c2cc(C#N)ccn2)=NC1(c1ccc(F)cc1)c1ccc(F)cc1`: in [1], the Ki stood at 2.6 nM. The molecule further gave an IC50 in series [4] of 490 nM.
In the case of `C[C@@H]1NC(c2cc(C#N)ccn2)=NC1(c1ccc(F)cc1)c1ccc(F)cc1`, the Ki in [1] was found to be 1 nM. The logD in series [2] was found to be 4.1. Besides, the CLhep predicted in series [3] was 28 mL/min/kg.
For `N#Cc1cccc(C2=NC(c3ccc(F)cc3)(c3ccc(F)cc3)CN2)c1`, the Drug uptake in the series with Brain was 8.1 nmol/g. The Ratio in series [8] is reported as 0.003.
For the molecule `C[C@@H]1NC(c2nccs2)=N[C@@]1(c1ccc(F)cc1)c1ccc(F)nc1`, the Ki in series [1] was 4.1 nM. In series [2], this molecule returned a log distribution coefficient (logD) of 3. In [4], the IC50 is over 10000 nM.
Turning to `C[C@@H]1NC(c2cccc(C#N)n2)=N[C@@]1(c1ccc(F)cc1)c1ccc(F)nc1`, the inhibitory constant (Ki) in series [1] is 5.9 nM. Besides, in series [2], the logD is 3.3. Also, the CLhep predicted in [3] was 13 mL/min/kg. Also, the IC50 in [4] was determined as 6930 nM.
Turning to `C[C@@H]1NC(c2cccc(=O)[nH]2)=N[C@@]1(c1ccc(F)cc1)c1ccc(F)nc1`, in [2], the logD came out at 2.4. Moreover, the concentration at 2 h in [5] was determined as 3700 nM; in [6], 50 nM. In the series with Brain, this molecule displayed a Drug uptake of 0.36 nmol/g. The Kp at 2 h in series [7] amounted to 0.1.
Consider `C[C@@H]1NC(c2cc(C#N)ccn2)=N[C@@]1(c1ccc(F)cc1)c1ccc(=O)[nH]c1`, for which the Ki in series [1] stood at 145 nM.
In the case of `C[C@@H]1NC(c2cc(Cl)ccn2)=N[C@@]1(c1ccc(F)cc1)c1ccc(F)nc1`, in series [1], the Ki amounted to 1.8 nM. The logD in series [2] came to 3.8. Besides, the CLhep predicted in [3] is 58 mL/min/kg.
As for `C[C@@H]1NC(c2ccnc(C#N)c2)=N[C@@]1(c1ccc(F)cc1)c1ccc(F)nc1`, the Ki in [1] is 1 nM. Also, the logD in series [2] is 3.2. The CLhep predicted in series [3] is 13 mL/min/kg. Further, the concentration at 2 h came out at 3700 nM in series [5] and 220 nM in [6]. The same molecule displayed a Drug uptake in the series with Brain of 3.2 nmol/g. For the same molecule, the partition ratio (Kp) at 2 h in series [7] was determined as 0.9. In addition, the Ratio in series [8] is 0.069. In series [4], this molecule gave an IC50 of over 10000 nM.
On to `CCC[C@@H]1NC(c2cc(C#N)ccn2)=NC1(c1ccc(F)cc1)c1ccc(F)cc1`, for which, in series [1], the Ki was found to be 8.6 nM. Besides, it took 490 nM to reach half-maximal inhibition in series [4] (IC50).
